# Measurements reported in ChEMBL document CHEMBL5058577, “EUbOPEN Chemogenomics Library 2 (Multiplex)” (2022).
# Tested on: HEK-293T
# Test: Multiplex assay against HEK293T
# Format: toxicity, cell-based
# Details: human
# Outline: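 Tubulin, mitochondrial-mass and membrane-permeability phenotypes are per cents of healthy-nucleus cells. Cells were gated by CellPathfinder machine learning into Hoechst high-intensity objects or normal cells, normal cells into healthy, pyknosed or fragmented nuclei, and pyknosed cells into mitotic or apoptotic. Before that, live cells stained at seeding with Hoechst33342, BioTracker Green Microtubule Cytoskeleton Dye, MitoTracker Red and Annexin V Alexa Fluor 680 were imaged on a CQ1 microscope at 37°C and 5% CO2 after compound addition.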
# [1] = 12 h, 1 µM, compound concentration 1 uM, replicate 1
# [2] = 12 h, 1 µM, compound concentration 1 uM, replicate 2
# [3] = 12 h, 10 µM, compound concentration 10 uM, replicate 1
# [4] = 12 h, 10 µM, compound concentration 10 uM, replicate 2
# [5] = 24 h, 1 µM, compound concentration 1 uM, replicate 1
# [6] = 24 h, 1 µM, compound concentration 1 uM, replicate 2
# [7] = 24 h, 10 µM, compound concentration 10 uM, replicate 1
# [8] = 24 h, 10 µM, compound concentration 10 uM, replicate 2
# [9] = 48 h, 1 µM, compound concentration 1 uM, replicate 1
# [10] = 48 h, 1 µM, compound concentration 1 uM, replicate 2
# [11] = 48 h, 10 µM, compound concentration 10 uM, replicate 1
# [12] = 48 h, 10 µM, compound concentration 10 uM, replicate 2
structure (smiles),measurement,setting,value
C[C@@H]1C[C@H]2[C@@H]3CCC4=CC(=O)C=C[C@]4(C)[C@@]3(F)[C@@H](O)C[C@]2(C)[C@@]1(O)C(=O)CO [DEXAMETHASONE],Population Apoptotic (%),[1],37%
same,Population Fragmented Nuclei (%),[1],8%
same,Population Healthy Nuclei (%),[1],78%
same,Population Hoechst High Intensity Objects (%),[1],2%
same,Population Membrane Permeable-Phenotype (%),[1],1%
same,Population Mitochondria Different-Phenotype (%),[1],45%
same,Population Mitotic Cells (%),[1],62%
same,Population Normal (%),[1],97%
same,Population Pyknosed Nuclei (%),[1],12%
same,Population Tubulin-Different-Phenotype (%),[1],24%
same,Total Cell Count,[1],420
same,Population Apoptotic (%),[2],53%
same,Population Fragmented Nuclei (%),[2],7%
same,Population Healthy Nuclei (%),[2],80%
same,Population Hoechst High Intensity Objects (%),[2],8%
same,Population Membrane Permeable-Phenotype (%),[2],0%
same,Population Mitochondria Different-Phenotype (%),[2],62%
same,Population Mitotic Cells (%),[2],46%
same,Population Normal (%),[2],91%
same,Population Tubulin-Different-Phenotype (%),[2],26%
same,Total Cell Count,[2],372
same,Population Apoptotic (%),[3],37%
same,Population Fragmented Nuclei (%),[3],7%
same,Population Healthy Nuclei (%),[3],79%
same,Population Hoechst High Intensity Objects (%),[3],6%
same,Population Membrane Permeable-Phenotype (%),[3],0%
same,Population Mitochondria Different-Phenotype (%),[3],44%
same,Population Mitotic Cells (%),[3],62%
same,Population Normal (%),[3],93%
same,Population Pyknosed Nuclei (%),[3],13%
same,Population Tubulin-Different-Phenotype (%),[3],33%
same,Total Cell Count,[3],374
same,Population Apoptotic (%),[4],44%
same,Population Fragmented Nuclei (%),[4],5%
same,Population Healthy Nuclei (%),[4],81%
same,Population Hoechst High Intensity Objects (%),[4],14%
same,Population Mitochondria Different-Phenotype (%),[4],69%
same,Population Mitotic Cells (%),[4],55%
same,Population Normal (%),[4],85%
same,Population Tubulin-Different-Phenotype (%),[4],39%
same,Total Cell Count,[4],436
same,Population Apoptotic (%),[5],31%
same,Population Fragmented Nuclei (%),[5],9%
same,Population Healthy Nuclei (%),[5],78%
same,Population Hoechst High Intensity Objects (%),[5],4%
same,Population Membrane Permeable-Phenotype (%),[5],0%
same,Population Mitochondria Different-Phenotype (%),[5],30%
same,Population Mitotic Cells (%),[5],68%
same,Population Normal (%),[5],95%
same,Population Pyknosed Nuclei (%),[5],12%
same,Population Tubulin-Different-Phenotype (%),[5],17%
same,Total Cell Count,[5],569
same,Population Apoptotic (%),[6],42%
same,Population Fragmented Nuclei (%),[6],12%
same,Population Healthy Nuclei (%),[6],79%
same,Population Hoechst High Intensity Objects (%),[6],7%
same,Population Mitochondria Different-Phenotype (%),[6],45%
same,Population Mitotic Cells (%),[6],57%
same,Population Normal (%),[6],92%
same,Population Pyknosed Nuclei (%),[6],8%
same,Total Cell Count,[6],499
same,Population Apoptotic (%),[7],36%
same,Population Fragmented Nuclei (%),[7],8%
same,Population Healthy Nuclei (%),[7],74%
same,Population Hoechst High Intensity Objects (%),[7],6%
same,Population Membrane Permeable-Phenotype (%),[7],0%
same,Population Mitochondria Different-Phenotype (%),[7],30%
same,Population Mitotic Cells (%),[7],63%
same,Population Normal (%),[7],93%
same,Population Pyknosed Nuclei (%),[7],16%
same,Population Tubulin-Different-Phenotype (%),[7],29%
same,Total Cell Count,[7],453
same,Population Apoptotic (%),[8],44%
same,Population Fragmented Nuclei (%),[8],9%
same,Population Healthy Nuclei (%),[8],79%
same,Population Hoechst High Intensity Objects (%),[8],15%
same,Population Mitochondria Different-Phenotype (%),[8],43%
same,Population Mitotic Cells (%),[8],56%
same,Population Normal (%),[8],84%
same,Population Pyknosed Nuclei (%),[8],11%
same,Population Tubulin-Different-Phenotype (%),[8],22%
same,Total Cell Count,[8],513
same,Population Apoptotic (%),[9],30%
same,Population Fragmented Nuclei (%),[9],15%
same,Population Healthy Nuclei (%),[9],77%
same,Population Hoechst High Intensity Objects (%),[9],1%
same,Population Membrane Permeable-Phenotype (%),[9],1%
same,Population Mitochondria Different-Phenotype (%),[9],18%
same,Population Mitotic Cells (%),[9],69%
same,Population Normal (%),[9],98%
same,Population Pyknosed Nuclei (%),[9],7%
same,Population Tubulin-Different-Phenotype (%),[9],12%
same,Total Cell Count,[9],915
same,Population Apoptotic (%),[10],27%
same,Population Healthy Nuclei (%),[10],78%
same,Population Hoechst High Intensity Objects (%),[10],3%
same,Population Membrane Permeable-Phenotype (%),[10],0%
same,Population Mitochondria Different-Phenotype (%),[10],27%
same,Population Mitotic Cells (%),[10],72%
same,Population Normal (%),[10],96%
same,Population Pyknosed Nuclei (%),[10],6%
same,Population Tubulin-Different-Phenotype (%),[10],15%
same,Total Cell Count,[10],685
same,Population Apoptotic (%),[11],25%
same,Population Fragmented Nuclei (%),[11],15%
same,Population Healthy Nuclei (%),[11],76%
same,Population Hoechst High Intensity Objects (%),[11],3%
same,Population Membrane Permeable-Phenotype (%),[11],0%
same,Population Mitochondria Different-Phenotype (%),[11],18%
same,Population Mitotic Cells (%),[11],75%
same,Population Normal (%),[11],96%
same,Population Pyknosed Nuclei (%),[11],7%
same,Population Tubulin-Different-Phenotype (%),[11],14%
same,Total Cell Count,[11],760
same,Population Apoptotic (%),[12],50%
same,Population Fragmented Nuclei (%),[12],16%
same,Population Hoechst High Intensity Objects (%),[12],6%
same,Population Mitochondria Different-Phenotype (%),[12],28%
same,Population Mitotic Cells (%),[12],49%
same,Population Normal (%),[12],93%
same,Population Tubulin-Different-Phenotype (%),[12],19%
same,Total Cell Count,[12],756
